{"data": "Published values gathered from unrelated publications", "target": "Dual specificity tyrosine-phosphorylation-regulated kinase 2 (DYRK2, Homo sapiens, UniProt Q92630)", "One construct used (Q92630 1-601)": "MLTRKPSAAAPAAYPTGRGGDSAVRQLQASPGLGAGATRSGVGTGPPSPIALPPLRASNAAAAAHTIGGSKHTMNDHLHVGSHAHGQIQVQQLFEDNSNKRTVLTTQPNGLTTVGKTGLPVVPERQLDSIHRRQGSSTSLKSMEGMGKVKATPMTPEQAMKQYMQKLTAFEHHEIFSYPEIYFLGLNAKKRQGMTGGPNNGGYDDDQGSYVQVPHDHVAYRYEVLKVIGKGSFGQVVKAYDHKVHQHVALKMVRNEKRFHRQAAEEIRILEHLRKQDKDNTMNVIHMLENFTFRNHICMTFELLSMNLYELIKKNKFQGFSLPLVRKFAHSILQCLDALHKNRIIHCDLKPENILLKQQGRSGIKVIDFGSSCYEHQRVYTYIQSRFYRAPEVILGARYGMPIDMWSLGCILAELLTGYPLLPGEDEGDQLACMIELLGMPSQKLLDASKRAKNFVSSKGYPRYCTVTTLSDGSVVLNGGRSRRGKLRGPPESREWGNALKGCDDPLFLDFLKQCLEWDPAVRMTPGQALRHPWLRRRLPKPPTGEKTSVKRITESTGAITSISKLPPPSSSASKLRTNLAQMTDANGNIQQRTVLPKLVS", "note": "Lines come from different studies, so protocols differ."}
{"SMILES": "O=C(O)[C@H]1[C@H](Cn2nnc3ccccc3c2=O)CC[C@@H]1C(=O)c1ccc(OCCC2CCOCC2)cc1", "read-out": "cell-free assay", "technique": "competition with immobilised ligand", "tested at": "1 µM", "endpoint": "remaining binding", "value": "93%"}
{"SMILES": "O=C(O)c1ccc2c(c1)nc(Nc1ccccc1Cl)c1ncncc12", "read-out": "enzyme activity", "action": "inhibitor", "technique": "radiometric", "tested at": "1 µM", "endpoint": "remaining activity", "value": "60%"}
{"SMILES": "Cc1ccc(NC(=O)c2ccc(C)c(C(F)(F)F)c2)cc1C#Cc1nn(C2CCC(O)CC2)c2ncnc(N)c12 (stereo not shown)", "read-out": "cell-free assay", "tested at": "10 µM", "endpoint": "remaining signal", "value": "107%"}
{"SMILES": "O=C(O)c1ccc2c(c1)nc(NCc1ccccc1)c1ccncc12", "read-out": "enzyme activity", "action": "inhibitor", "technique": "radiometric", "tested at": "1 µM", "endpoint": "remaining activity", "value": "27%"}
{"SMILES": "CCCS(=O)(=O)Nc1ccc(F)c(C(=O)c2c[nH]c3ncc(-c4ccc(Cl)cc4)cc23)c1F", "read-out": "enzyme activity", "action": "inhibitor", "tested at": "1 µM", "endpoint": "inhibition", "value": "< 10%"}
{"SMILES": "O=C(O)c1ccc2c(c1)nc(Nc1ccccc1)c1ncncc12", "read-out": "enzyme activity", "action": "inhibitor", "technique": "radiometric", "tested at": "1 µM", "endpoint": "remaining activity", "value": "54%"}
{"SMILES": "O=C(Nc1cccnn1)N1CC(C/C=C/c2cncc(Oc3ccc(C(F)(F)F)cn3)n2)C1", "read-out": "cell-free assay", "technique": "competition with immobilised ligand", "tested at": "1 µM", "endpoint": "remaining binding", "value": "81%"}
{"SMILES": "C[S+]([O-])c1ccc(-c2nc(-c3ccncc3)c(-c3ccc(F)cc3)[nH]2)cc1 (stereo not shown)", "read-out": "cell-free assay", "tested at": "0.5 µM", "endpoint": "remaining signal", "value": "98.7%"}
{"SMILES": "N#Cc1cccc(Nc2nc3cc(C(=O)O)ccc3c3cncnc23)c1", "read-out": "enzyme activity", "action": "inhibitor", "technique": "radiometric", "tested at": "1 µM", "endpoint": "remaining activity", "value": "55%"}
{"SMILES": "O=C(N1CCS(=O)(=O)CC1)N1C[C@H](c2ccc(OC(F)(F)F)cc2)C[C@H](c2nc(C3CC3)no2)C1", "read-out": "cell-free assay", "technique": "competition with immobilised ligand", "tested at": "1 µM", "endpoint": "remaining binding", "value": "100%"}
{"SMILES": "CC/C(=N\\NC(=O)NCc1cccc(O)c1)c1ccc(O)c(C)c1O", "read-out": "enzyme activity", "action": "inhibitor", "tested at": "0.1 µM", "endpoint": "inhibition", "value": "-0.2%"}
{"SMILES": "Cc1c[nH]c2nccc(Oc3c(F)cc(Nc4cc(Cl)nc(N)n4)cc3F)c12", "read-out": "cell-free assay", "technique": "competition with immobilised ligand", "tested at": "0.1 µM", "endpoint": "remaining binding", "value": "100%"}
{"SMILES": "FC(F)(F)Oc1cccc(-c2cnc3ccc(-c4ccncc4)nn23)c1", "read-out": "enzyme activity", "action": "inhibitor", "technique": "radiometric", "tested at": "1 µM", "endpoint": "activity vs control", "value": "52%"}
{"SMILES": "CN1CC(Oc2cnc(C#N)cc2-c2ccn3nc(NC(=O)C4CC4)cc3c2)C1", "read-out": "enzyme activity", "action": "inhibitor", "tested at": "1 µM", "endpoint": "inhibition", "value": "3%"}
{"SMILES": "O=C(O)c1ccc2c(c1)nc(Nc1ccc(F)c(Cl)c1)c1ccncc12", "read-out": "enzyme activity", "action": "inhibitor", "technique": "radiometric", "tested at": "1 µM", "endpoint": "remaining activity", "value": "5%"}
{"SMILES": "Cc1c(C(=O)O)cc(-c2ccc(C3CCNCC3)cc2)c2ccc(-c3ccc(C(F)(F)F)cc3)cc12", "read-out": "binding", "technique": "competition with immobilised ligand", "tested at": "1 µM", "endpoint": "remaining binding", "value": "100%"}
{"SMILES": "N#CCCc1ccc2c(c1)-c1[nH]c3ccc([N+](=O)[O-])cc3c1CC(=O)N2", "read-out": "cell-free assay", "tested at": "0.5 µM", "endpoint": "remaining signal", "value": "46.8%"}
{"SMILES": "Cn1cnc(Br)c1C1=CN(c2ncnc3[nH]cnc23)CCS1", "read-out": "enzyme activity", "action": "inhibitor", "technique": "radiometric", "tested at": "2 µM", "endpoint": "inhibition", "value": "98.3%"}
{"SMILES": "Cc1ccc(Nc2nccc(N(C)c3ccc4c(C)n(C)nc4c3)n2)cc1S(N)(=O)=O", "read-out": "enzyme activity", "action": "inhibitor", "tested at": "0.3 µM", "endpoint": "inhibition", "value": "-8%"}
